Measured values reported in ChEMBL document CHEMBL1147691, “Quinol fatty alcohols as promoters of axonal growth” (Bioorg Med Chem Lett, 2006).
pIC50: −log10 of the molar value.

Legend:
[1] = tested on: Radical scavenging activity; assay: Hydroxyl radical scavenging activity by ABTS assay; type: functional
Procedure, shortened: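 Competition assay for hydroxyl-radical scavenging in ethanolic medium: hydroxyl radicals oxidise ABTS to the stable ABTS•+ radical cation, read by absorbance at 405 nm. IC50 is the concentration giving a 50% decrease in ABTS•+, reported as the mean of three experiments.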

Cortical neurone [2] = assay: Growth promoting activity in axon relative to control; type: functional, Mus musculus; set-up: concentration or dose not given beside the values
Procedure, shortened: (§1)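 Cortical neurons from E15 mouse embryos, trypsin-dissociated, grown 24 h on poly-L-lysine coverslips (37 °C, 5% CO2). On day 2, compound added for 24 h under the same conditions. On day 3, cells fixed and immunostained with anti-phosphoneurofilament (SMi312) and an Alexa488 secondary. Axonal growth given as % variation from control conditions; means ± SEM.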

Cortical neurone [3] = assay: Growth promoting activity in axon at 100 nM; type: functional, Mus musculus; procedure, shortened: as §1
Cortical neurone [4] = assay: Growth promoting activity in axon at 100 nM in presence of 1 ug/ml myelin protein of glial scar; type: functional, Mus musculus; procedure, shortened: as §1
Cortical neurone [5] = assay: Growth promoting activity in axon at 100 nM in presence of 10 ug/ml myelin protein of glial scar; type: functional, Mus musculus; procedure, shortened: as §1
Cortical neurone [6] = assay: Growth promoting activity in axon at 100 nM in presence of 100 ng/ml Sema3A of glial scar; type: functional, Mus musculus; procedure, shortened: as §1
Cortical neurone [7] = assay: Growth promoting activity in axon at 1 nM; type: functional, Mus musculus; procedure, shortened: as §1
Cortical neurone [8] = assay: Growth promoting activity in axon at 1 nM in presence of 1 ug/ml myelin protein of glial scar; type: functional, Mus musculus; procedure, shortened: as §1
Cortical neurone [9] = assay: Growth promoting activity in axon at 1 nM in presence of 10 ug/ml myelin protein of glial scar; type: functional, Mus musculus; procedure, shortened: as §1
Cortical neurone [10] = assay: Growth promoting activity in axon at 1 nM in presence of 100 ng/ml Sema3A of glial scar; type: functional, Mus musculus; procedure, shortened: as §1

| SMILES | pIC50 [1] | Activity (Cortical neurone [2]) [%] | further results |
| --- | --- | --- | --- |
| COc1ccc(OC)c(CCCCCCCCCCCCO)c1 | < 2.00 | 109 | – |
| COc1ccc(OC)c(CCCCCCCCCCCCCCCCCCO)c1 | < 2.00 | 109 | – |
| COc1cc(CCCCCCCCCCCCCCCCCCO)c(OC)c(OC)c1OC | – | 103 | – |
| COc1cc(CCCCCCCCCCCCCCCCO)c(OC)c(OC)c1OC | – | 127 | – |
| CC1=C(CCCCCCCCCCCCCCCO)C(C)(C)CCC1=O | < 2.00 | 150 | Activity (Cortical neurone [3]): 80%; Activity (Cortical neurone [4]): 28.8%; Activity (Cortical neurone [5]): 5%; Activity (Cortical neurone [6]): 10.2% |
| COc1ccc(OC)c(CCCCCCCCCCCCCCO)c1 | < 2.00 | 110 | – |
| COc1cc(CCCCCCCCCCCCO)c(OC)c(OC)c1OC | – | 100 | – |
| COc1ccc(OC)c(CCCCCCCCCCCCCCCCO)c1 | < 2.00 | 120 | – |
| COc1ccc(OC)c(CCCCCCCCCCCCCCCO)c1 | < 2.00 | 181 | Activity (Cortical neurone [7]): 81%; Activity (Cortical neurone [8]): 18.4%; Activity (Cortical neurone [9]): -5.3%; Activity (Cortical neurone [10]): 12.4% |
| COc1cc(CCCCCCCCCCCCCCO)c(OC)c(OC)c1OC | – | 108 | – |
| COc1cc(CCCCCCCCCCCCCCCO)c(OC)c(OC)c1OC | – | 158 | – |

The next lines start with results.

| pIC50 [1] | SMILES | Activity (Cortical neurone [2]) [%] | further results |
| --- | --- | --- | --- |
| 3.14 | COc1cc(OC)c(OC)cc1CCCCCCCCCCCCCCCCCCO | 106 | – |
| 3.14 | COc1cc(OC)c(OC)cc1CCCCCCCCCCCCO | 108 | – |
| 3.22 | Cc1c(C)c2c(c(C)c1O)CCC(C)(C(=O)O)O2 (stereo unspecified) [TROLOX] | – | – |
| 3.14 | COc1cc(OC)c(OC)cc1CCCCCCCCCCCCCCO | 109 | – |
| 3.14 | COc1cc(OC)c(OC)cc1CCCCCCCCCCCCCCCO | 152 | – |
| 3.14 | COc1cc(OC)c(OC)cc1CCCCCCCCCCCCCCCCO | 135 | – |
